The record followed here is ChEMBL document CHEMBL1145931, “Synthesis of a prodrug designed to release multiple inhibitors of the epidermal growth factor receptor tyrosine kinase and an alkylating agent: a novel tumor targeting concept” (J Med Chem, 2003).

For one series, the system named is NIH3T3. Description: Inhibition of serum stimulated NIH3T3 cell proliferation. To be noted: Mus musculus. The class given is functional, cell-based. Put shortly: (§1)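 Cells were kept in DMEM with 10% FBS, grown to 70% confluence, PBS-washed and serum-starved for 24 h. They were then exposed to drug plus serum for 72 h, with DMSO at most 0.2%. Growth was measured by SRB staining after TCA fixation, OD 492 nm. IC50s are means from three experiments.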

Series [1] can be described thus: Inhibition of serum stimulated HER-14 (EGF-receptor expressing) cell proliferation. The series is classed as functional. Put shortly:
as §1

The nature of series [2]: Inhibition of serum stimulated NIH3T3/neu (ErbB2/neu expressing) cell proliferation. The series is classed as functional. Put shortly:
as §1

The nature of series [3]: Half-life period in phosphate buffered saline (PBS). The series is classed as ADME.
A short description of series [4]: Half-life period in RPMI. To be noted: RPMI medium. The class given is ADME. The procedure, abridged:
(§2)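 Compound dissolved in a minimal amount of DMSO and diluted into RPMI-1640 with 10% FBS. Absorbance was monitored spectrophotometrically in a UV cell held at 37 °C. Half-life came from a one-phase exponential decay curve fit. Each value is from a single experiment.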

The target of series [5] is Epidermal growth factor receptor (Homo sapiens) (UniProt P00533). Put plainly: Inhibition of epidermal growth factor receptor tyrosine kinase (EGFR TK).
Chain of Epidermal growth factor receptor (Homo sapiens) (P00533 whole entry, looked up): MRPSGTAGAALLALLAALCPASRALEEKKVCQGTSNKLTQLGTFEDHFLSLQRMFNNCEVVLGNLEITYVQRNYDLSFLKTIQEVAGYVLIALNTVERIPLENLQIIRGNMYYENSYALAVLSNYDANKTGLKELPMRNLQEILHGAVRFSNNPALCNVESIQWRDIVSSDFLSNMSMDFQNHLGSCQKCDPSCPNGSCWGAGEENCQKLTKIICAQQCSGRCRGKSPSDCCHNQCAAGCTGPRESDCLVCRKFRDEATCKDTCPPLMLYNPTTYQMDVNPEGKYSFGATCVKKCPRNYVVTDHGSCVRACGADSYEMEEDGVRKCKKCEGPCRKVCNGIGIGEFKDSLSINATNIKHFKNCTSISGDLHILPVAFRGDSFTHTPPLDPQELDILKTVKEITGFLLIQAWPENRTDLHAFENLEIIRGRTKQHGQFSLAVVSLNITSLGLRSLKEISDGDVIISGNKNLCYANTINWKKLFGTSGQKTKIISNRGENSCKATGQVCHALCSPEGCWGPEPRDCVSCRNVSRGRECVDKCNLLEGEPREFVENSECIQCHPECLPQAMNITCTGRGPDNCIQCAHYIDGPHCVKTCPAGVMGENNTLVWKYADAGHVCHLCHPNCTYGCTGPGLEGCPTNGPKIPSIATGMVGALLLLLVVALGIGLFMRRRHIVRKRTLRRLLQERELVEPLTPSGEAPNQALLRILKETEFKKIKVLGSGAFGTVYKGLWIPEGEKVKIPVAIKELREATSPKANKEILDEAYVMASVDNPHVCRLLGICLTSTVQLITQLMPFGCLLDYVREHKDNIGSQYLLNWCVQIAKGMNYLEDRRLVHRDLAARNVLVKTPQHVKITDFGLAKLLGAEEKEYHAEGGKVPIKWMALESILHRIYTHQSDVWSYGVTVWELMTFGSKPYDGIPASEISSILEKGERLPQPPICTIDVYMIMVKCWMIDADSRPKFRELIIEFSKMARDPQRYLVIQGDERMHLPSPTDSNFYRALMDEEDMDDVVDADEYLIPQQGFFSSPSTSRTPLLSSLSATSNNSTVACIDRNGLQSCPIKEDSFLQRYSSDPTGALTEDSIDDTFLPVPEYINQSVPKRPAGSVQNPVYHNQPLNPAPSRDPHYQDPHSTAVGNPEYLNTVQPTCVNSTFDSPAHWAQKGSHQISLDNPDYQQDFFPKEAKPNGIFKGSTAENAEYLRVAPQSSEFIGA
The nature of series [6]: Half-life period in RPMI; Not active. The class given is ADME. Put shortly:
as §2

Series [7] can be described thus: Half-life period in phosphate buffered saline (PBS); Not active. The class given is ADME. To be noted: buffer.

Where only a bound is given, the exact number is not on record here.

For the compound `CN(CO)/N=N/c1ccc2ncnc(Nc3cccc(Br)c3)c2c1`, the IC50 in the series with NIH3T3 came out at 12.8 µM; in series [1] it was 2.1 µM; in series [2], 0.09 µM. The half-life in series [3] turned out to be 1.17 h; in series [4] it was 0.667 h.
As for `CC(=O)N(C)/N=N/c1ccc2ncnc(Nc3cccc(C)c3)c2c1`, the IC50 in the series on NIH3T3 was 200 µM; in series [1], 149 µM; in series [2], 60.6 µM; in series [5], 0.578 µM. The half-life in series [3] and in series [4] was > 3.33 h in each case.
Take `C/N=N/Nc1ccc2ncnc(Nc3cccc(C)c3)c2c1`: the IC50 in the series on NIH3T3 came to 125 µM; in series [1], 28.9 µM; in series [2], 16.5 µM. The half-life was found to be 1.15 h in series [3] and 0.583 h in series [4].
In the case of `CC(=O)OCN(C)/N=N/c1ccc2ncnc(Nc3cccc(Br)c3)c2c1`, the IC50 in the series on NIH3T3 was 15.4 µM; in series [1] it was 3.4 µM; in series [2], 0.21 µM; in series [5] it was 0.13 µM. For the same compound, the half-life in series [3] worked out at 1.4 h; in series [4] it was 0.7 h.
In the case of `COc1cc2ncnc(Nc3cccc(Cl)c3)c2cc1OC` [TYRPHOSTIN AG-1478], the results for the IC50 (in the series with NIH3T3; in series [1]; in series [2]) were 28.6 µM, 9.8 µM and 4 µM, respectively.
For `C/N=N/Nc1ccc2ncnc(Nc3cccc(Br)c3)c2c1`, the 50% inhibitory concentration (IC50) is 150 µM in the series on NIH3T3, 8.8 µM in series [1] and 0.09 µM in series [2]. Moreover, the half-life in series [3] came to 1.13 h; in series [4], 0.633 h.
In the case of `COc1cc2ncnc(Nc3cccc(Cl)c3)c2cc1OC.Cn1nnc2c(C(O)O)ncn2c1=O`, the IC50 in the series on NIH3T3 was 39.4 µM; in series [1], 6.2 µM; in series [2], 1.1 µM.
In the case of `Nc1ccc2ncnc(Nc3cccc(Br)c3)c2c1`, the NA result in series [6] and in series [7] was “Not Active” each time. Moreover, the half-inhibitory concentration (IC50) in the series with NIH3T3 was 14.5 µM; in series [1], 10.4 µM; in series [2], 0.42 µM.

Broadly, the IC50 is the concentration at which inhibition is half-maximal. The low end stands for greater potency in that assay, the high end for weaker potency in that assay. One may read the half-life as the time in which the quantity being followed falls by half.
